Among the data in ChEMBL document CHEMBL1287652, “QSAR modeling, synthesis and bioassay of diverse leukemia RPMI-8226 cell line active agents” (2010) are inhibition values, retold here.

The structures appear in SMILES notation.

A short description of the experiment: Antitumor activity against human […] cells at 10 uM after 48 hrs by sulforhodamine B assay relative to control. Type of experiment: functional. The method in brief: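 NCI panel lines were grown in RPMI-1640 with 5% FBS and 2 mM L-glutamine and seeded at 5000–40,000 cells/well according to doubling time. After 24 h at 37 °C, 5% CO2, one dose from a DMSO stock was added for 48 h. Cells were TCA-fixed (10% final adherent, 16% suspension), SRB-stained and read at 515 nm. Percent growth is relative to untreated control.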
Background: Sulforhodamine B stains cellular protein and so reports cell mass.
Regarding `CN1C/C(=C\c2cccs2)C(=O)[C@@]2(C1)[C@H](c1cccs1)CN(C)[C@]21C(=O)N(C)c2ccccc21`, the inhibition at 10 µM stood at 89.4%.

As to `COc1ccc(-c2c3c([nH]c(=S)c2C#N)-c2ccccc2SCC3)cc1`, the inhibition at 10 µM came out at 0.96%. Under `COc1nc(-c2cccs2)cc2c1c(=O)oc1ccccc12` stands 9.11%.

For `O=C(Nc1ccccc1)c1c(-c2ccc(Cl)cc2)cc(-c2ccccc2)nc1N1CCCCC1`, the inhibition at 10 µM stood at 13%.

Turning to `COc1ccc(Nc2nc(-c3ccccc3)cc(-c3ccc(Cl)cc3)c2C(=O)Nc2ccccc2)cc1`, the inhibition at 10 µM was found to be 30%.

On to `CN1CCN(C(=O)/C(=C/c2ccccc2OCCOc2ccccc2/C=C(\NC(=O)c2ccccc2)C(=O)N2CCN(C)CC2)NC(=O)c2ccccc2)CC1`, for which the inhibition at 10 µM was 14.7%. Under `O=C1c2ccccc2SCC[C@@]12[C@H](c1ccc(Cl)cc1)C(c1ccccc1)=NN2c1cccc(Cl)c1` stands 33.2%; under `[3H]C([3H])([3H])N1C(=O)[C@@]2(c3ccccc31)N(C)C[C@@H](c1ccc(Cl)cc1)[C@@]21Cc2ccccc2C1=O`, 86.6%; under `CN1C/C(=C\c2ccc(Cl)cc2)C(=O)[C@@]2(C1)[C@H](c1ccc(Cl)cc1)CN(C)[C@]21C(=O)Nc2ccccc21`, 61.5%. With `Cc1ccc(NC(=O)c2c(-c3ccc(Cl)cc3)cc(-c3ccccc3)nc2Nc2ccc(Cl)cc2)cc1`, the inhibition at 10 µM came out at 58%. On to `O=C(N/C(=C\c1ccccc1OCCOc1ccccc1/C=C(\NC(=O)c1ccccc1)C(=O)N1CCOCC1)C(=O)N1CCOCC1)c1ccccc1`, for which the inhibition at 10 µM amounted to 9.15%. The value for `O=C1c2ccccc2SCC[C@@]12[C@H](c1cccs1)C(c1ccccc1)=NN2c1cccc(Cl)c1` was 29.8%. For the compound `O=C(Nc1ccc(Cl)cc1)/C(=C/c1ccccc1OCCOc1ccccc1/C=C(\NC(=O)c1ccccc1)C(=O)Nc1ccc(Cl)cc1)NC(=O)c1ccccc1`, the inhibition at 10 µM was found to be 6.03%. Under `O=C(Nc1ccccc1)c1c(-c2ccc(Cl)cc2)cc(-c2ccccc2)nc1Nc1ccc(Cl)cc1` stands 53%; under `COc1ccc(Nc2nc(-c3ccccc3)cc(-c3ccc(Cl)cc3)c2C(=O)Nc2ccc(C)cc2)cc1`, 79%; under `Cc1ccc(NC(=O)c2c(-c3ccc(Cl)cc3)cc(-c3ccccc3)nc2N)cc1`, 71%. The value for `Cc1ccc(NC(=O)c2c(-c3ccc(Cl)cc3)cc(-c3ccccc3)nc2N2CCCCC2)cc1` was 24%.

Take `COc1ccc(/C=C2\CN(C)C[C@]3(C2=O)[C@H](c2ccc(OC)cc2)CN(C)[C@]32C(=O)Nc3ccccc32)cc1`: the inhibition at 10 µM turned out to be 79.3%. Under `[3H]N1C(=O)[C@@]2(c3ccccc31)N(C)C[C@@H](c1ccc(Cl)cc1)[C@@]21Cc2ccccc2C1=O` stands 63.4%. Under `COc1ccc([C@@H]2C(c3ccccc3)=NN(c3cccc(Cl)c3)[C@]23CCSc2ccccc2C3=O)cc1` stands 34.3%. Regarding `O=C(N/C(=C\c1ccccc1OCCOc1ccccc1/C=C(\NC(=O)c1ccccc1)C(=O)N1CCCCC1)C(=O)N1CCCCC1)c1ccccc1`, the inhibition at 10 µM was determined as 18.3%.

With `CCn1c(S)n[n+]2c(N)c(C#N)c(-c3ccc(N4CCOCC4)cc3)c(C#N)c12`, the inhibition at 10 µM came to 24.9%. On to `Nc1nc(-c2ccccc2)cc(-c2ccc(Cl)cc2)c1C(=O)Nc1ccccc1`, for which the inhibition at 10 µM amounted to 46%.

Take `[3H]N1C(=O)[C@@]2(c3ccccc31)N(C)C[C@@H](c1cccs1)[C@@]21Cc2ccccc2C1=O`: the inhibition at 10 µM was found to be 10.9%. As to `O=C(Nc1ccccc1)c1c(-c2ccc(Cl)cc2)cc(-c2ccccc2)nc1N1CCOCC1`, the inhibition at 10 µM came to 51%. Under `[3H]N1C(=O)[C@@]2(c3ccccc31)N(C)C[C@@H](c1ccc(OC)cc1)[C@@]21Cc2ccccc2C1=O` stands 33.2%.

As to `[3H]C([3H])([3H])N1C(=O)[C@@]2(c3ccccc31)N(C)C[C@@H](c1ccc(OC)cc1)[C@@]21Cc2ccccc2C1=O`, the inhibition at 10 µM worked out at 82.3%.

As for `Cn1c(S)n[n+]2c(N)c(C#N)c(-c3ccc(N4CCOCC4)cc3)c(C#N)c12`, the inhibition at 10 µM turned out to be 11.9%.

For the compound `Cc1ccc(NC(=O)c2c(-c3ccc(Cl)cc3)cc(-c3ccccc3)nc2N2CCOCC2)cc1`, the inhibition at 10 µM was determined as 39%. Under `O=C(Nc1ccc(Cl)c(Cl)c1)Nc1ccccc1SCCCSc1ccccc1NC(=O)Nc1ccc(Cl)c(Cl)c1` stands 108%.

For `CN1C/C(=C\c2ccc(Cl)cc2)C(=O)[C@@]2(C1)[C@H](c1ccc(Cl)cc1)CN(C)[C@]21C(=O)N(C)c2ccccc21`, the inhibition at 10 µM worked out at 62%. Under `O=C(Nc1ccccc1)c1c(-c2ccc(Cl)cc2)cc(-c2ccccc2)nc1Nc1ccccc1` stands 15%; under `[3H]C([3H])([3H])N1C(=O)[C@@]2(c3ccccc31)N(C)C[C@@H](c1cccs1)[C@@]21Cc2ccccc2C1=O`, 12.1%.

In general, inhibition refers to the relative decrease from the control value, in per cent.
